In ChEMBL document CHEMBL1921716, “Discovery of N-[2-hydroxy-6-(4-methoxybenzamido)phenyl]-4- (4-methyl-1,4-diazepan-1-yl)benzamide (darexaban, YM150) as a potent and orally available factor Xa inhibitor” (J Med Chem, 2011):

How the values were obtained:
[1] = target: T1, Coagulation factor X (Homo sapiens, UniProt P00742); assay: Inhibition of human factor 10A using chromogenic substrate S2222 by absorbance measurement at 405 nm
[2] = test system: Mus musculus; assay: Anticoagulant activity in mouse assessed as prothrombin time at 100 mg/kg, po measured after 0.5 hrs by coagulometric analysis relative to control; type: functional, ICR
[3] = test system: Plasma; assay: Anticoagulant activity in mouse plasma assessed as concentration required to double the clotting time by coagulometric analysis; type: functional
Outline: (§1)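 Citrated blood was spun at 3000 rpm for 10 min to give platelet-poor plasma, stored at −40 °C. Prothrombin time was read on a coagulometer at 37 °C with thromboplastin and compared with a distilled-water control. CT2 (concentration doubling clotting time) was estimated from each concentration–response curve. Each measurement was done three times and reported as the mean.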

[4] = Effective permeability of the compound after 2 hrs by PAMPA at pH 6.5; type: ADME; settings: read-out: Peff
Outline: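 Compound from a 10 mM DMSO stock was diluted to a final concentration of about 50 μM in buffer containing 10% DMSO. Donor was pH 6.5 and acceptor pH 7.4, separated by a filter coated with 20% lecithin in dodecane. Plates were incubated 2 h at 25 °C in saturated humidity. Both compartments were quantified by UV at 270–400 nm against standards, with mass balance, to give Pe (n = 2).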

[5] = test system: Mus musculus; assay: Anticoagulant activity in mouse assessed as prothrombin time at 100 mg/kg, po measured after 2 hrs by coagulometric analysis relative to control; type: functional, ICR
[6] = Intrinsic clearance in CD1 mouse liver microsomes assessed as compound remaining at 0.2 uM after 30 mins; type: ADME, Microsome
[7] = test system: Rattus norvegicus; assay: AUC (0 to 24 hrs) in F344/DuCrlCrlj rat at 100 mg/kg, po assessed as 3-[(4-methoxybenzoyl)amino]-2-{[4-(4-methyl-1,4-diazepan- 1-yl)benzoyl]amino}phenyl beta-D-glucopyranosiduronic acid level after 24 hrs by LC-MS/MS analysis; type: ADME, organism-based, Plasma; set-up: time < 24 hr, dose 100 mg/kg, route oral; settings: in vivo
Outline: (§2)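 Male F344/DuCrlCrlj rats, 6 weeks old and nonfasted, received a single oral dose of 100 mg/kg as the monomaleate salt suspended in 0.5% methylcellulose, dose given as free form. Three rats per time point were bled at 0.5, 1, 2, 4, 8 and 24 h. Plasma was deproteinized with acetonitrile containing internal standards, and parent and glucuronide were measured by LC-MS/MS.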

[8] = test system: Plasma; assay: Anticoagulant activity in human plasma assessed as concentration required to double the clotting time by coagulometric analysis; type: functional
Outline: as §1

[9] = target: Prothrombin (Homo sapiens, UniProt P00734); assay: Inhibition of human thrombin using chromogenic substrate S2238 by dixon plot analysis
Outline: (§3)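 Human enzymes were used at final concentrations of 4.2 mU/mL FXa, 0.20 U/mL thrombin, 1.0 U/mL trypsin and 1.7 mU/mL plasma kallikrein. Substrates were S-2222 (FXa, trypsin), S-2238 (thrombin) and S-2302 (kallikrein). Reactions were started by adding enzyme, and hydrolysis was followed at 405 nm at 37 °C. Mode of inhibition came from Lineweaver–Burk plots and Ki from Dixon plots at several substrate concentrations. Values are means of four determinations.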

[10] = target: Plasma kallikrein (Homo sapiens, UniProt P03952); assay: Inhibition of human plasma kallikrein using chromogenic substrate S2302 by dixon plot analysis
Outline: as §3

[11] = target: T1, Coagulation factor X; assay: Inhibition of human factor 10A using chromogenic substrate S2222 by dixon plot analysis
Outline: as §3

[12] = test system: Rattus norvegicus; assay: Tmax in F344/DuCrlCrlj rat at 100 mg/kg, po assessed as 3-[(4-methoxybenzoyl)amino]-2-{[4-(4-methyl-1,4-diazepan- 1-yl)benzoyl]amino}phenyl beta-D-glucopyranosiduronic acid level after 24 hrs by LC-MS/MS analysis; type: ADME, organism-based; set-up: dose 100 mg/kg, route oral; settings: in vivo
Outline: as §2

[13] = test system: Rattus norvegicus; assay: Cmax in F344/DuCrlCrlj rat at 100 mg/kg, po assessed as 3-[(4-methoxybenzoyl)amino]-2-{[4-(4-methyl-1,4-diazepan- 1-yl)benzoyl]amino}phenyl beta-D-glucopyranosiduronic acid level after 24 hrs by LC-MS/MS analysis; type: ADME, organism-based; set-up: dose 100 mg/kg, route oral; settings: in vivo
Outline: as §2

[14] = target: Trypsin (Homo sapiens, UniProt P07477+P07478+P35030); assay: Inhibition of human trypsin using chromogenic substrate S2222 by dixon plot analysis plot; type: protein assay
Outline: as §3

[15] = Cmax in F344/DuCrlCrlj rat at 100 mg/kg, po; type: ADME, organism-based; set-up: dose 100 mg/kg, route oral; settings: in vivo
Outline: as §2

[16] = AUC (0 to 24 hrs) in F344/DuCrlCrlj rat at 100 mg/kg, po; type: ADME, organism-based; set-up: time < 24 hr, dose 100 mg/kg, route oral; settings: plasma
Outline: as §2

[17] = Tmax in F344/DuCrlCrlj rat at 100 mg/kg, po; type: ADME, organism-based; set-up: dose 100 mg/kg, route oral; settings: in vivo
Outline: as §2

T1 sequence (P00742 41-179 limits assumed): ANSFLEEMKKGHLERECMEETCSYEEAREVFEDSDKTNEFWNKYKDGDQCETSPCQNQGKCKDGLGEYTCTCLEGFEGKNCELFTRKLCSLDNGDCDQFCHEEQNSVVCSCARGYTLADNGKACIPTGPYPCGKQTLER
T1 sequence (P00742 235-488 limits assumed): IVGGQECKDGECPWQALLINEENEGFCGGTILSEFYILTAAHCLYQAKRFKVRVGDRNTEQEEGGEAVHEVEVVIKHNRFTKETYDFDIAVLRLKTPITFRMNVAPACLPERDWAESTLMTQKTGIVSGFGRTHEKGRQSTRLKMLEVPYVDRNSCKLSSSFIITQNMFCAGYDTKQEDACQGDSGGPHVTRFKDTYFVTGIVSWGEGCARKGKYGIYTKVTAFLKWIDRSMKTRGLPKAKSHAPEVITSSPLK
Chain of Plasma kallikrein (P03952 20-390 limits assumed): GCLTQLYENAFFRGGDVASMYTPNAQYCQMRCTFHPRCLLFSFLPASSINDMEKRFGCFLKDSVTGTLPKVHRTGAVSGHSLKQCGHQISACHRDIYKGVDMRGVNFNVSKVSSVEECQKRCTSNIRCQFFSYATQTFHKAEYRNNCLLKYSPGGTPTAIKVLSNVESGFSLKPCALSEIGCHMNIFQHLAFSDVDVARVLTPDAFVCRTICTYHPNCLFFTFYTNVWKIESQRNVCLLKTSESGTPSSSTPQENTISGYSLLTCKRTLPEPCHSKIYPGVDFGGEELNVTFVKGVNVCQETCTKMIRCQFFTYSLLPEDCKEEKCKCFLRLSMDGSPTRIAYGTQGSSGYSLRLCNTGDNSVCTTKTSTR
Chain of Plasma kallikrein (P03952 391-638 limits assumed): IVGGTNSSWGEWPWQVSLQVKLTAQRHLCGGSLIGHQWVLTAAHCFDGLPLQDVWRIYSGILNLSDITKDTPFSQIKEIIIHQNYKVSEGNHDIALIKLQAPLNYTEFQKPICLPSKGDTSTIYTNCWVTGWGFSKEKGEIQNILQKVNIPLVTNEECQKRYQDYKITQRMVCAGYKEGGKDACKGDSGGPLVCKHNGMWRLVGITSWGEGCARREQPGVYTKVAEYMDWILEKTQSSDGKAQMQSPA

Compound | IC50 [1] | fold change (FC) [2] | CD [3] | fold change (FC) [5] | also measured
COc1ccc(C(=O)Nc2ccccc2NC(=O)c2ccc(OC)cc2)cc1 | 4.22 µM | – | – | – | –
COc1ccc(C(=O)Nc2ccc(OC)cc2NC(=O)c2ccc(OC)cc2)cc1 | 6.22 µM | – | – | – | –
COc1ccc(C(=O)Nc2ccccc2NC(=O)c2ccc(N3CCCN(C)CC3)cc2)cc1 | 0.103 µM | 1.38 | 2.8 µM | 1.39 | Papp at 2 h [4]: 42 ×10⁻⁶ cm/s; CLint scaled at 0.2 µM [6]: 2050 mL/min/kg
COc1ccc(C(=O)Nc2ccccc2C(=O)Nc2ccc(N3CCCN(C)CC3)cc2)cc1 | 0.539 µM | – | – | – | –
COc1ccc(NC(=O)c2ccccc2NC(=O)c2ccc(N3CCCN(C)CC3)cc2)cc1 | 0.14 µM | 1.02 | 5.9 µM | 0.98 | –
COc1ccc(C(=O)Nc2cccc(OC)c2NC(=O)c2ccc(N3CCCN(C)CC3)cc2)cc1 | 0.0626 µM | 1.5 | 3.7 µM | 1.32 | Papp at 2 h [4]: 47.5 ×10⁻⁶ cm/s; CLint scaled at 0.2 µM [6]: 2200 mL/min/kg
COc1ccc(C(=O)Nc2ccc(OC)cc2NC(=O)c2ccc(N3CCCN(C)CC3)cc2)cc1 | 0.0734 µM | 1.35 | 7.5 µM | 1.38 | –
COc1ccc(C(=O)Nc2cc(OC)ccc2NC(=O)c2ccc(N3CCCN(C)CC3)cc2)cc1 | 0.118 µM | 1.25 | 7.1 µM | 1.34 | –
COc1ccc(C(=O)Nc2c(NC(=O)c3ccc(N4CCCN(C)CC4)cc3)cccc2OC)cc1 | 0.213 µM | – | 13 µM | – | –
COc1ccc(C(=O)Nc2cccc(C(=O)O)c2NC(=O)c2ccc(N3CCCN(C)CC3)cc2)cc1 | 0.0992 µM | 1.05 | 9 µM | 1.08 | –
COc1ccc(C(=O)Nc2ccc(C(=O)O)cc2NC(=O)c2ccc(N3CCCN(C)CC3)cc2)cc1 | 0.0311 µM | 1 | 1.7 µM | 1 | –
COc1ccc(C(=O)Nc2ccc(O)cc2NC(=O)c2ccc(N3CCCN(C)CC3)cc2)cc1 | 0.0503 µM | 1.04 | 1.4 µM | 1 | Papp at 2 h [4]: < 0.3 ×10⁻⁶ cm/s; CLint scaled at 0.2 µM [6]: 1700 mL/min/kg
COc1ccc(C(=O)Nc2cc(O)ccc2NC(=O)c2ccc(N3CCCN(C)CC3)cc2)cc1 | 0.157 µM | 1.02 | 4.7 µM | 1.01 | –
COc1ccc(C(=O)Nc2cccc(F)c2NC(=O)c2ccc(N3CCCN(C)CC3)cc2)cc1 | 0.155 µM | 1.43 | 4.3 µM | 1.22 | –
COc1ccc(C(=O)Nc2cccc(OCC(=O)O)c2NC(=O)c2ccc(N3CCCN(C)CC3)cc2)cc1 | 0.123 µM | 0.99 | 2.8 µM | 0.98 | –
COc1ccc(C(=O)Nc2cccc(OCCO)c2NC(=O)c2ccc(N3CCCN(C)CC3)cc2)cc1 | 0.106 µM | 1.36 | 3 µM | 1.31 | –
CSc1ccc(C(=O)Nc2cccc(O)c2NC(=O)c2ccc(N3CCCN(C)CC3)cc2)cc1 | 1.44 µM | – | – | – | –
CN1CCCN(c2ccc(C(=O)Nc3c(O)cccc3NC(=O)c3ccc(O)cc3)cc2)CC1 | 6.14 µM | – | – | – | –
CN1CCCN(c2ccc(C(=O)Nc3c(O)cccc3NC(=O)c3ccc(F)cc3)cc2)CC1 | 0.349 µM | – | – | – | –
CN1CCCN(c2ccc(C(=O)Nc3c(O)cccc3NC(=O)c3ccc(Cl)cc3)cc2)CC1 | 0.0642 µM | 1.42 | 5.3 µM | 1.32 | –
CN1CCCN(c2ccc(C(=O)Nc3c(O)cccc3NC(=O)c3ccc(Br)cc3)cc2)CC1 | 0.0598 µM | 1.41 | 6.7 µM | 1.62 | –
COc1ccc(C(=O)Nc2cccc(O)c2NC(=O)c2ccc(N3CCCN(C)CC3)cc2)s1 | 0.0861 µM | 2.17 | 3.8 µM | 1.9 | –
CN1CCCN(c2ccc(C(=O)Nc3c(O)cccc3NC(=O)c3ccc(Cl)s3)cc2)CC1 | 0.0413 µM | 1.48 | 5.8 µM | 1.27 | –
CN1CCCN(c2ccc(C(=O)Nc3c(O)cccc3NC(=O)c3ccc(Br)s3)cc2)CC1 | 0.0414 µM | 1.53 | 7.1 µM | 1.22 | –
COc1ccc(C(=O)Nc2cccc(O[C@@H]3O[C@H](C(=O)O)[C@@H](O)[C@H](O)[C@H]3O)c2NC(=O)c2ccc(N3CCCN(C)CC3)cc2)cc1 | 0.0286 µM | – | 2.5 µM | – | AUC [7]: 38539.2 ng·h/mL; CD [8]: 0.95 µM; Papp at 2 h [4]: < 0.2 ×10⁻⁶ cm/s; Ki [9]: > 100 µM; Ki [10]: 17 µM; Ki [11]: 0.02 µM; Tmax [12]: 0.5 h; Cmax [13]: 9439.5 ng/mL; Ki [14]: > 100 µM; CLint scaled at 0.2 µM [6]: 90.6 mL/min/kg
COc1ccc(C(=O)Nc2cccc(O)c2NC(=O)c2ccc(N3CCCN(C)CC3)cc2)cc1.O=C(O)/C=C\C(=O)O | – | – | – | – | Cmax [15]: 175 ng/mL; AUC(0-t) at 24 h [16]: 1290 ng·h/mL; Tmax [17]: 2 h
COc1ccc(C(=O)Nc2cccc(O)c2NC(=O)c2ccc(N3CCCN(C)CC3)cc2)cc1 [DAREXABAN] | 0.0546 µM | 3.49 | 4.1 µM | 2.09 | CD [8]: 1.2 µM; Papp at 2 h [4]: 30 ×10⁻⁶ cm/s; Ki [9]: > 100 µM; Ki [10]: 11 µM; Ki [11]: 0.031 µM; Ki [14]: > 100 µM; CLint scaled at 0.2 µM [6]: 1910 mL/min/kg
